Published values collected from several papers.
Protocols differ between the studies behind these lines.
Target: STE20-like serine/threonine-protein kinase (SLK, Homo sapiens, UniProt Q9H2G2)

`C=CC(=O)N1CCC([C@@H]2CCNc3c(C(N)=O)c(-c4ccc(Oc5ccccc5)cc4)nn32)CC1` gave an inhibition of 0% (enzyme activity, inhibitor; 1 µM).
`CNS(=O)(=O)c1ccc(Nc2ncc(C(F)(F)F)c(N3CCC[C@](C)(O)C3)n2)c(C)c1` gave a remaining binding of 96% (binding, competition with immobilised ligand; 1 µM).
For `CCCCC(=O)Nc1ccc(-c2ccc3ncn(CCC)c(=O)c3c2)cn1`, the remaining binding was 100% (binding, competition with immobilised ligand; 0.5 µM).
With `CC#CC(=O)N1CCC[C@H]1c1nc(-c2ccc(C(=O)Nc3ccccn3)cc2)c2c(N)nccn12` the inhibition was 0% (enzyme activity, inhibitor; 1 µM).
`CN1CCN(C(=O)c2ccc(NC(=O)Nc3ccc(N(C)c4ccnc(Nc5ccc(CS(C)(=O)=O)cc5)n4)cc3)cc2)CC1` has a remaining binding of 8.9% (binding, competition with immobilised ligand; 1 µM).
With `C#Cc1cc(-c2cc(Nc3nc(N[C@@H](C)c4ccc(F)cn4)ncc3Cl)n[nH]2)ccc1C=O` the inhibition was 54.5% (enzyme activity, inhibitor; 0.2 µM).
`C[C@H]1CC[C@H](n2c3cnccc3c3cnc(Nc4ccc5c(n4)CCN(C(=O)CO)C5)nc32)CC1` gave a remaining binding of 78% (binding, competition with immobilised ligand; 1 µM).
`C[C@]1(O)CCCN(c2nc(Nc3ccc(S(=O)(=O)N[C@H]4CC[C@H](CN5CCN(c6ccc(C7CCC(=O)NC7=O)cc6F)CC5)CC4)cc3Cl)ncc2C(F)(F)F)C1` (some centres unmarked) gave a remaining binding of 100% (binding, competition with immobilised ligand; 1 µM).
